From BindingDB's records for doi:10.1021/jm00192a005 (1979) come the findings set out here.

This experiment concerns the target T1, Thymidine kinase, cytosolic (Cricetulus griseus, UniProt P09768).
T1 sequence (P09768 whole entry): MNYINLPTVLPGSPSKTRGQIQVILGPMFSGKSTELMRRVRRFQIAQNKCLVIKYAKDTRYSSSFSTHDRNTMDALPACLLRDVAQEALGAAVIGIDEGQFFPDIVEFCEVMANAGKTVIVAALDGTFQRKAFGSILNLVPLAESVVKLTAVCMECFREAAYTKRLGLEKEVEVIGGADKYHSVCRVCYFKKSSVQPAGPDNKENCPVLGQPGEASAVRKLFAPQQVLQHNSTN
The experiment is described as follows: Competitive inhibition of thymidine kinase in BHK21 (C13) cells using thymidine as substrate assessed as formation of TMP by Lineweaver-Burk plot analysis. The method in brief: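 BHK21(C13) cells sonicated in 0.05 M NaCl; 100000g supernatant stored in 50% glycerol at 4 °C. Assay in Tris-HCl 0.05 M pH 8.0, ATP 5 mM, MgCl2 2.5 mM, [14C]thymidine at four or more levels from 3.6 to 18 μM, two inhibitor levels plus a no-inhibitor control, duplicates, 10 min at 37 °C. [14C]TMP captured on DEAE-cellulose disks and counted by scintillation; Ki taken from Lineweaver-Burk plots.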

Take `CCCCCn1c(=O)c(C)cn([C@H]2C[C@H](O)[C@@H](CO)O2)c1=O`: the Ki worked out at 72 µM.
Then `Cc1cn([C@H]2C[C@H](O)[C@@H](CSCCC(=O)O)O2)c(=O)[nH]c1=O`, with 500 µM; and `CC(=O)N[C@H]1C[C@H](n2cc(C)c(=O)[nH]c2=O)O[C@@H]1CO`, with 2500 µM; and `Cc1cn([C@H]2C[C@H](O)[C@@H](CSCCCC(=O)O)O2)c(=O)[nH]c1=O`, with 1200 µM.
For `CCNC[C@H]1O[C@@H](n2cc(C)c(=O)[nH]c2=O)C[C@@H]1O`, the Ki was 190 µM.
The figure for `N#Cc1cn([C@H]2C[C@H](O)[C@@H](CO)O2)c(=O)[nH]c1=O` is 220 µM.
Consider `CC(=O)N(C)CCN(C)C[C@H]1O[C@@H](n2cc(C)c(=O)[nH]c2=O)C[C@@H]1O`, for which the Ki was 900 µM.
With `CC(=O)NC[C@H]1O[C@@H](n2cc(C)c(=O)[nH]c2=O)C[C@@H]1O` [N-[(2R,5R)-3-Hydroxy-5-(5-methyl-2,4-dioxo-3,4-dihydro-2H-pyrimidin-1-yl)-tetrahydro-furan-2-ylmethyl]-acetamide], the Ki was determined as 6500 µM.
As for `CCS[C@H]1C[C@H](n2cc(C)c(=O)[nH]c2=O)O[C@@H]1CO`, the Ki came out at 12 µM.
With `Nc1cn([C@H]2C[C@H](O)[C@@H](CO)O2)c(=O)[nH]c1=O`, the Ki amounted to 450 µM.
Then `CCC(=O)NCC(O)[C@H]1O[C@@H](n2cc(C)c(=O)[nH]c2=O)C[C@@H]1O` (stereo partly drawn), with 160 µM; and `Cc1cn([C@H]2C[C@H](O)[C@@H](CSCCO)O2)c(=O)[nH]c1=O`, with 800 µM; and `CCCCNC[C@H]1O[C@@H](n2cc(C)c(=O)[nH]c2=O)C[C@@H]1O`, with 270 µM.
The figure for `NCc1cn([C@H]2C[C@H](O)[C@@H](CO)O2)c(=O)[nH]c1=O` is 1700 µM.
The figure for `CCCCCCN(C[C@H]1O[C@@H](n2cc(C)c(=O)[nH]c2=O)C[C@@H]1O)C(C)=O` is 4400 µM.
As for `CC(=O)NCC(O)[C@H]1O[C@@H](n2cc(C)c(=O)[nH]c2=O)C[C@@H]1O` (stereo partly drawn), the Ki was 270 µM.
Then `CCCCCCNC[C@H]1O[C@@H](n2cc(C)c(=O)[nH]c2=O)C[C@@H]1O`, with 180 µM; and `CC(=O)NCCNC[C@H]1O[C@@H](n2cc(C)c(=O)[nH]c2=O)C[C@@H]1O`, with 250 µM.
